Series [1] can be described thus: Metabolic stability in human liver microsomes assessed as parent compound remaining at 0.5 uM incubated for 10 mins. It is filed as ADME. The settings on record: read-out: Stability. The method in brief: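 Compound at 0.5 μM was incubated with human, mouse or cynomolgus liver microsomes for 10 min.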
A general note: Microsomes from liver hold many membrane-bound enzymes, among them those of drug oxidation.

For series [2], the target named is T1, Steroid 17-alpha-hydroxylase/17,20 lyase (Homo sapiens, UniProt P05093).
T1 sequence (P05093 whole entry): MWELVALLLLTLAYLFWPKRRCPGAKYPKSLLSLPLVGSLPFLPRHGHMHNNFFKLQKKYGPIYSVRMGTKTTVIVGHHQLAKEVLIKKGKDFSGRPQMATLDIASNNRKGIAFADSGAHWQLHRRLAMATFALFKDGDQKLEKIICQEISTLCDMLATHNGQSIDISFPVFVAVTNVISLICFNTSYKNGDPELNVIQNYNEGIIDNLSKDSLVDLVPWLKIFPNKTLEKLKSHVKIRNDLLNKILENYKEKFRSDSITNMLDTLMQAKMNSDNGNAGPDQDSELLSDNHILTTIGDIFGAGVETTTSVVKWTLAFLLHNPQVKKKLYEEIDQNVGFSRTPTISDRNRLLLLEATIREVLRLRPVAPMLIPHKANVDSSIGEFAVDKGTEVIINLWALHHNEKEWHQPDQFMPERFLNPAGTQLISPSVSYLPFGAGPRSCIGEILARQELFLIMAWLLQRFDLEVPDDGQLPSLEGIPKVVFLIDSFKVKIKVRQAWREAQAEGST
Briefly: Inhibition of human CYP17A1 expressed in HEK293 cell microsomes using [3H]-pregnenolone as substrate incubated for 45 mins by scintillation proximity assay in presence of NADPH. A general note: SPA uses beads or plates that emit light when radiolabelled molecules are held near them.

Series [3] can be described thus: AUC in cynomolgus monkey plasma at 4 mg/kg, po after 0.25 to 45 hrs by LC-MS/MS analysis. Type of series: ADME, organism-based, Macaca fascicularis. Further details: dose 4 mg/kg, time upper 45 hr, time lower 0.25 hr, route oral. The method in brief:
(§1)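 Cynomolgus monkeys were dosed orally from a solution formulation. Plasma parameters are given as mean ± standard deviation.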

For series [4], the system named is Cynomolgus monkey. Nature of the series: Ratio of Cmax to Cmean in cynomolgus monkey plasma at 4 mg/kg, po after 0.25 to 45 hrs by LC-MS/MS analysis. It is filed as ADME, organism-based, Macaca fascicularis. The settings on record: in vivo.
Series [5] in a line: Intrinsic permeability from basolateral to apical side in human Caco2 cells. Type of series: ADME, cell-based. Conditions: Caco-2.
Series [6] concerns the target T2, Steroid 17-alpha-hydroxylase/17,20 lyase (Macaca fascicularis, UniProt Q2XVA1).
T2 sequence (Q2XVA1 whole entry): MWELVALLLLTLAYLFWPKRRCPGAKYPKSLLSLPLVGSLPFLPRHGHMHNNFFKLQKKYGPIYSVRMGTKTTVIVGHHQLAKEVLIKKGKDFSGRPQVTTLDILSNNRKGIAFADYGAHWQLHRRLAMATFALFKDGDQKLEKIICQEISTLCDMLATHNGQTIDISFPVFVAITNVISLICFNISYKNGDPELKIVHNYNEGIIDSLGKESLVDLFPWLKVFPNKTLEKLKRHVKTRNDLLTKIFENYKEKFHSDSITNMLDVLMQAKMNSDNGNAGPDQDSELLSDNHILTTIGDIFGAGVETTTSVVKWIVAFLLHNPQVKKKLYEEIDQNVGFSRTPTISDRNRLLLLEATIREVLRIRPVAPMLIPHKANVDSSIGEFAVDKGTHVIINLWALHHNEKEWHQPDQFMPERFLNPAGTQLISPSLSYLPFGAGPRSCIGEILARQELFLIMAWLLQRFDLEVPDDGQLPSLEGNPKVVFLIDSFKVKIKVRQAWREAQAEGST
Nature of the series: Inhibition of CYP17A1 in cynomolgus monkey adrenal microsomes using [3H]-pregnenolone as substrate incubated for 45 mins by scintillation proximity assay in presence of NADPH. Further details: species or system Adrenal gland.

The target of series [7] is T1, Steroid 17-alpha-hydroxylase/17,20 lyase. Briefly: Inhibition of CYP17A1 in human adrenal microsomes using [3H]-pregnenolone as substrate incubated for 90 mins by scintillation proximity assay in presence of NADPH. Further details: species or system Adrenal gland.
Series [8] can be described thus: Tmax in one day castrated cynomolgus monkey at 1.5 mg/kg, po bid measured after second dose administered at 8 hrs. It is filed as ADME, organism-based, Macaca fascicularis. The settings on record: male, in vivo. The method in brief: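 Castrated cynomolgus monkeys were studied over one day with oral BID dosing at time 0 and 8 h. Plasma levels were sampled at set time points over 1–24 h and reported as average ± standard deviation in nM, n = 4.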

In series [9] the test system is Cynomolgus monkey. Briefly: Free plasma concentration in cynomolgus monkey plasma at 1 mg/kg, po by LC-MS/MS analysis. Type of series: ADME, organism-based, Macaca fascicularis. The settings on record: in vivo.
A short description of series [10]: Tmax in cynomolgus monkey plasma at 4 mg/kg, po after 0.25 to 45 hrs by LC-MS/MS analysis. It is filed as ADME, organism-based, Macaca fascicularis. The method in brief:
as §1

In series [11] the test system is Cynomolgus monkey. Briefly: Effect on cortisol level in one day castrated cynomolgus monkey assessed as baseline level at 1.5 mg/kg, po bid for 24 hrs by radiometric immunoassay. Type of series: ADME, organism-based, Macaca fascicularis. Conditions: in vivo.
A short description of series [12]: Cmax in cynomolgus monkey plasma at 4 mg/kg, po after 0.25 to 45 hrs by LC-MS/MS analysis. More on the design: dose 4 mg/kg, route oral. It is filed as ADME, organism-based, Macaca fascicularis. The method in brief:
as §1

In series [13] the target is T3, Cytochrome P450 11B1, mitochondrial (Homo sapiens, UniProt P15538).
T3 sequence (P15538 whole entry): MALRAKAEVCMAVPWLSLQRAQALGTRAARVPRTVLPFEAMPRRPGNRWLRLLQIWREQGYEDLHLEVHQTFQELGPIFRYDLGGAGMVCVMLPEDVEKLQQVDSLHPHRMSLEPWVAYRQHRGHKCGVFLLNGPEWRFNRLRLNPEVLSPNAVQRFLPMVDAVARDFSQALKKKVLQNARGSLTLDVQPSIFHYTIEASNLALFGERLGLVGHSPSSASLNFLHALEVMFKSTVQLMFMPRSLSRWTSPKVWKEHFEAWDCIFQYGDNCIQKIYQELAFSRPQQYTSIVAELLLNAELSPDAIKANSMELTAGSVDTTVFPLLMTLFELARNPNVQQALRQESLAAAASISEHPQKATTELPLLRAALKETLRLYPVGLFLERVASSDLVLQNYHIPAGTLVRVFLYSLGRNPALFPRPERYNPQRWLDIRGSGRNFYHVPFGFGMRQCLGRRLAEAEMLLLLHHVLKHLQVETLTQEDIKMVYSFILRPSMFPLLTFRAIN
Nature of the series: Inhibition of CYP11B1 in human H295R cells using deoxycorticosterone as substrate incubated for 48 hrs by LC-MS method. It is filed as ADME, cell-based.

The target in series [14] is T2, Steroid 17-alpha-hydroxylase/17,20 lyase. Briefly: Inhibition of CYP17A1 in cynomolgus monkey using [3H]-pregnenolone as substrate incubated for 45 mins by scintillation proximity assay in presence of NADPH.

The results in this text go back to ChEMBL document CHEMBL3779801, “Discovery of the Selective CYP17A1 Lyase Inhibitor BMS-351 for the Treatment of Prostate Cancer” (ACS Med Chem Lett, 2016).

`Cc1ccncc1-c1cccc2c1ncn2CC(F)(F)F`: the remaining at 10 min, 0.5 µM in series [1] came out at 90%. For the same molecule, the IC50 was 0.019 µM in [2]; 0.002 µM in [6]; 0.02 µM in series [7]; > 7.5 µM in series [13]; 0.004 µM in series [14]. For the same molecule, in series [3], the AUC worked out at 12.3 µM·h. The Ratio in the series with Cynomolgus monkey [4] worked out at 16. In addition, the Papp B→A in series [5] was found to be 30 ×10⁻⁶ cm/s. In addition, the Tmax in series [8] turned out to be 9.5 h; in series [10], 1.3 h. The “Cp(f)” value with Cynomolgus monkey [9] worked out at 80 nM. In addition, the Activity result with Cynomolgus monkey [11] is listed as “Non-toxic”. Besides, the Cmax in series [12] turned out to be 3000 nM.

As a reminder, the IC50 is the midpoint of a concentration-inhibition curve. The term AUC denotes concentration integrated over time. Broadly, the Papp B→A is the apparent permeability from the basolateral to the apical side of a cell layer. By Tmax is commonly meant the time from dosing to the highest level. Usually Cmax stands for the maximum level reached in the sampled fluid or tissue.
